Reference: ChEMBL document CHEMBL1212799 (2010)
Converted amounts (≈) assume the structure as drawn.

Assays:
Klebsiella pneumoniae [1] = assay: Antibacterial activity against Klebsiella pneumoniae isolate 351 in vitro pharmacodynamic model; format: functional
How it was run: (§1)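 Inoculum 10^6 CFU/ml; dosing began 0.5 h after inoculation. Two treated models plus one untreated control per isolate; blood-agar counts; change in log10 CFU/ml over 24 h (detection limit 10^1); drug levels checked by HPLC.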

Klebsiella pneumoniae [2] = assay: Antibacterial activity against Klebsiella pneumoniae isolate 334 in vitro pharmacodynamic model; format: functional
How it was run: (§2)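 Simulated peak 38.4 µg/ml, trough 3.04 µg/ml. CAMHB at 37°C, 10^6 CFU/ml from overnight culture, drug started at 0.5 h. Two treated models plus one growth control. Change in log10 CFU/ml over 24 h on blood agar. Detection limit 10^1 CFU/ml.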

Klebsiella pneumoniae [3] = assay: Antibacterial activity against Klebsiella pneumoniae isolate 375 in vitro pharmacodynamic model; format: functional; how it was run: as §2
Klebsiella pneumoniae [4] = assay: Antibacterial activity against Klebsiella pneumoniae isolate 361 in vitro pharmacodynamic model; format: functional; how it was run: as §1
Pseudomonas aeruginosa [5] = assay: Antibacterial activity against Pseudomonas aeruginosa isolate 1030 in vitro pharmacodynamic model; format: functional; how it was run: as §2
Pseudomonas aeruginosa [6] = assay: Antibacterial activity against Pseudomonas aeruginosa isolate 1038 in vitro pharmacodynamic model; format: functional; how it was run: as §2
Pseudomonas aeruginosa [7] = assay: Antibacterial activity against Pseudomonas aeruginosa isolate 1177 in vitro pharmacodynamic model; format: functional; how it was run: as §2
Klebsiella pneumoniae [8] = assay: fT>MIC in Klebsiella pneumoniae isolate 351 at 2 gram for every 8 hrs administered as 3 hrs infusion over 24 hrs in in vitro pharmcodynamic model; format: functional
How it was run: (§3)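 Samples assayed by HPLC (linear 0.25–40 µg/ml). Time free drug stayed above the modal triplicate broth-microdilution MIC (CLSI) calculated for each 8-h interval.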

Klebsiella pneumoniae [9] = assay: fT>MIC in Klebsiella pneumoniae isolate 368 at 2 gram for every 8 hrs administered as 3 hrs infusion over 24 hrs in in vitro pharmcodynamic model; format: functional
Klebsiella pneumoniae [10] = assay: fT>MIC in Klebsiella pneumoniae isolate 361 at 2 gram for every 8 hrs administered as 3 hrs infusion over 24 hrs in in vitro pharmcodynamic model; format: functional; how it was run: as §3
Pseudomonas aeruginosa [11] = assay: fT>MIC in Pseudomonas aeruginosa isolate 1177 at 2 gram for every 8 hrs administered as 3 hrs infusion over 24 hrs in in vitro pharmcodynamic model; format: functional
Klebsiella pneumoniae [12] = assay: fT>MIC in Klebsiella pneumoniae isolate 351 at 2 gram for every 8 hrs administered as 3 hrs infusion measured over 0-8 hrs in in vitro pharmcodynamic model; format: functional; how it was run: as §3
Klebsiella pneumoniae [13] = assay: fT>MIC in Klebsiella pneumoniae isolate 354 at 2 gram for every 8 hrs administered as 3 hrs infusion measured over 0-8 hrs in in vitro pharmcodynamic model; format: functional; how it was run: as §3
Klebsiella pneumoniae [14] = assay: fT>MIC in Klebsiella pneumoniae isolate 353 at 2 gram for every 8 hrs administered as 3 hrs infusion measured over 0-8 hrs in in vitro pharmcodynamic model; format: functional, isoalte 353; how it was run: as §3
Klebsiella pneumoniae [15] = assay: fT>MIC in Klebsiella pneumoniae isolate 357 at 2 gram for every 8 hrs administered as 3 hrs infusion measured over 0-8 hrs in in vitro pharmcodynamic model; format: functional; how it was run: as §3
Klebsiella pneumoniae [16] = assay: fT>MIC in Klebsiella pneumoniae isolate 334 at 2 gram for every 8 hrs administered as 3 hrs infusion measured over 0-8 hrs in in vitro pharmcodynamic model; format: functional; how it was run: as §3
Klebsiella pneumoniae [17] = assay: fT>MIC in Klebsiella pneumoniae isolate 368 at 2 gram for every 8 hrs administered as 3 hrs infusion measured over 0-8 hrs in in vitro pharmcodynamic model; format: functional; how it was run: as §3
Pseudomonas aeruginosa [18] = assay: fT>MIC in Pseudomonas aeruginosa isolate 1177 at 2 gram for every 8 hrs administered as 3 hrs infusion measured over 0-8 hrs in in vitro pharmcodynamic model; format: functional
Pseudomonas aeruginosa [19] = assay: fT>MIC in Pseudomonas aeruginosa isolate 762 at 2 gram for every 8 hrs administered as 3 hrs infusion measured over 0-8 hrs in in vitro pharmcodynamic model; format: functional
Pseudomonas aeruginosa [20] = assay: fT>MIC in Pseudomonas aeruginosa isolate 988 at 2 gram for every 8 hrs administered as 3 hrs infusion measured over 0-8 hrs in in vitro pharmcodynamic model; format: functional
Klebsiella pneumoniae [21] = assay: fT>MIC in Klebsiella pneumoniae isolate 377 at 2 gram for every 8 hrs administered as 3 hrs infusion measured over 8-16 hrs in in vitro pharmcodynamic model; format: functional
Klebsiella pneumoniae [22] = assay: fT>MIC in Klebsiella pneumoniae isolate 328A at 2 gram for every 8 hrs administered as 3 hrs infusion measured over 8-16 hrs in in vitro pharmcodynamic model; format: functional; how it was run: as §3
Klebsiella pneumoniae [23] = assay: fT>MIC in Klebsiella pneumoniae isolate 354 at 2 gram for every 8 hrs administered as 3 hrs infusion measured over 8-16 hrs in in vitro pharmcodynamic model; format: functional; how it was run: as §3
Klebsiella pneumoniae [24] = assay: fT>MIC in Klebsiella pneumoniae isolate 360 at 2 gram for every 8 hrs administered as 3 hrs infusion measured over 8-16 hrs in in vitro pharmcodynamic model; format: functional; how it was run: as §3
Klebsiella pneumoniae [25] = assay: fT>MIC in Klebsiella pneumoniae isolate 334 at 2 gram for every 8 hrs administered as 3 hrs infusion measured over 8-16 hrs in in vitro pharmcodynamic model; format: functional; how it was run: as §3
Pseudomonas aeruginosa [26] = assay: fT>MIC in Pseudomonas aeruginosa isolate 1030 at 2 gram for every 8 hrs administered as 3 hrs infusion measured over 8-16 hrs in in vitro pharmcodynamic model; format: functional
Pseudomonas aeruginosa [27] = assay: fT>MIC in Pseudomonas aeruginosa isolate 1038 at 2 gram for every 8 hrs administered as 3 hrs infusion measured over 8-16 hrs in in vitro pharmcodynamic model; format: functional
Pseudomonas aeruginosa [28] = assay: fT>MIC in Pseudomonas aeruginosa isolate 762 at 2 gram for every 8 hrs administered as 3 hrs infusion measured over 8-16 hrs in in vitro pharmcodynamic model; format: functional
Pseudomonas aeruginosa [29] = assay: fT>MIC in Pseudomonas aeruginosa isolate 896 at 2 gram for every 8 hrs administered as 3 hrs infusion measured over 8-16 hrs in in vitro pharmcodynamic model; format: functional
Klebsiella pneumoniae [30] = assay: fT>MIC in Klebsiella pneumoniae isolate 354 at 2 gram for every 8 hrs administered as 3 hrs infusion measured over 16-24 hrs in in vitro pharmcodynamic model; format: functional; how it was run: as §3
Klebsiella pneumoniae [31] = assay: fT>MIC in Klebsiella pneumoniae isolate 361 at 2 gram for every 8 hrs administered as 3 hrs infusion measured over 16-24 hrs in in vitro pharmcodynamic model; format: functional; how it was run: as §3
Pseudomonas aeruginosa [32] = assay: fT>MIC in Pseudomonas aeruginosa isolate 1038 at 2 gram for every 8 hrs administered as 3 hrs infusion measured over 16-24 hrs in in vitro pharmcodynamic model; format: functional
Pseudomonas aeruginosa [33] = assay: fT>MIC in Pseudomonas aeruginosa isolate 1177 at 2 gram for every 8 hrs administered as 3 hrs infusion measured over 16-24 hrs in in vitro pharmcodynamic model; format: functional
Pseudomonas aeruginosa [34] = assay: fT>MIC in Pseudomonas aeruginosa isolate 762 at 2 gram for every 8 hrs administered as 3 hrs infusion measured over 16-24 hrs in in vitro pharmcodynamic model; format: functional
Pseudomonas aeruginosa [35] = assay: fT>MIC in Pseudomonas aeruginosa isolate 896 at 2 gram for every 8 hrs administered as 3 hrs infusion measured over 16-24 hrs in in vitro pharmcodynamic model; format: functional
Klebsiella pneumoniae [36] = assay: Antibacterial activity against Klebsiella pneumoniae isolate 357 assessed as reduction of bacterial count at 16 ug/ml within 6 hrs in vitro pharmacodynamic model; format: functional
Klebsiella pneumoniae [37] = assay: Antibacterial activity against Klebsiella pneumoniae isolate 361 assessed as reduction of bacterial count at 64 ug/ml within 6 hrs in vitro pharmacodynamic model; format: functional
Pseudomonas aeruginosa [38] = assay: Antibacterial activity against Pseudomonas aeruginosa isolate 1038 assessed as reduction of bacterial count at 8 ug/ml within 6 hrs in vitro pharmacodynamic model; format: functional
Pseudomonas aeruginosa [39] = assay: Antibacterial activity against Pseudomonas aeruginosa isolate 762 assessed as reduction of bacterial count at 16 ug/ml within 6 hrs in vitro pharmacodynamic model; format: functional
Pseudomonas aeruginosa [40] = assay: Antibacterial activity against Pseudomonas aeruginosa isolate 988 assessed as reduction of bacterial count at 16 ug/ml within 6 hrs in vitro pharmacodynamic model; format: functional

C[C@@H](O)[C@H]1C(=O)N2C(C(=O)O)=C(S[C@@H]3CN[C@H](C(=O)N(C)C)C3)[C@H](C)[C@H]12 [MEROPENEM]
MIC (Klebsiella pneumoniae [1]): 8 µg/mL (≈ 20.9 µM)
MIC (Klebsiella pneumoniae [2]): 32 µg/mL (≈ 83.4 µM)
MIC (Klebsiella pneumoniae [3]): 32 µg/mL (≈ 83.4 µM)
MIC (Klebsiella pneumoniae [4]): 64 µg/mL (≈ 167 µM)
MIC (Pseudomonas aeruginosa [5]): 8 µg/mL (≈ 20.9 µM)
MIC (Pseudomonas aeruginosa [6]): 8 µg/mL (≈ 20.9 µM)
MIC (Pseudomonas aeruginosa [7]): 8 µg/mL (≈ 20.9 µM)
fT>MIC (Klebsiella pneumoniae [8]): 69%
fT>MIC (Klebsiella pneumoniae [9]): 16%
fT>MIC (Klebsiella pneumoniae [10]): 0%
fT>MIC (Pseudomonas aeruginosa [11]): 69%
fT>MIC (Klebsiella pneumoniae [12]): 69%
fT>MIC (Klebsiella pneumoniae [13]): 68%
fT>MIC (Klebsiella pneumoniae [14]): 38%
fT>MIC (Klebsiella pneumoniae [15]): 12%
fT>MIC (Klebsiella pneumoniae [16]): 0%
fT>MIC (Klebsiella pneumoniae [17]): 0%
fT>MIC (Pseudomonas aeruginosa [18]): 75%
fT>MIC (Pseudomonas aeruginosa [19]): 50%
fT>MIC (Pseudomonas aeruginosa [20]): 47%
fT>MIC (Klebsiella pneumoniae [21]): 100%
fT>MIC (Klebsiella pneumoniae [22]): 72%
fT>MIC (Klebsiella pneumoniae [23]): 56%
fT>MIC (Klebsiella pneumoniae [24]): 0%
fT>MIC (Klebsiella pneumoniae [25]): 0%
fT>MIC (Pseudomonas aeruginosa [26]): 78%
fT>MIC (Pseudomonas aeruginosa [27]): 100%
fT>MIC (Pseudomonas aeruginosa [28]): 63%
fT>MIC (Pseudomonas aeruginosa [29]): 63%
fT>MIC (Klebsiella pneumoniae [30]): 3%
fT>MIC (Klebsiella pneumoniae [31]): 0%
fT>MIC (Pseudomonas aeruginosa [32]): 82%
fT>MIC (Pseudomonas aeruginosa [33]): 78%
fT>MIC (Pseudomonas aeruginosa [34]): 56%
fT>MIC (Pseudomonas aeruginosa [35]): 56%
log10cfu (Klebsiella pneumoniae [36]): >3
log10cfu (Klebsiella pneumoniae [37]): >3
log10cfu (Pseudomonas aeruginosa [38]): >=3
log10cfu (Pseudomonas aeruginosa [39]): >=3
log10cfu (Pseudomonas aeruginosa [40]): >=3
